Results taken from ChEMBL document CHEMBL4130474, “Spirotriazoline oxindoles: A novel chemical scaffold with in vitro anticancer properties” (Eur J Med Chem, 2017).
The source made the active and inactive calls. No cut-off for these calls is given here.

Assays:
MCF7 = assay: Antiproliferative activity in human MCF7 cells incubated for 72 hrs by MTT assay; assay type: functional, cell-based; conditions: MCF7, 72 h
Summary of the method: (§1)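 Cells grown in RPMI 1640 with 10% FBS, penicillin/streptomycin; seeded at 2 × 10⁵ cells/mL, allowed to adhere 24 h, then exposed 72 h to compounds diluted in medium from DMSO stocks. MTT added after medium change, 3 h, formazan dissolved in DMSO, absorbance at 570 nm. Triplicate wells, at least 3 independent experiments; IC50 by non-linear regression.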

MDA-MB-231 = assay: Antiproliferative activity in human MDA-MB-231 cells incubated for 72 hrs by MTT assay; assay type: functional, cell-based; conditions: MDA-MB-231, 72 h; summary of the method: as §1
HEK-293T = assay: Antiproliferative activity in human HEK293T cells incubated for 72 hrs by MTT assay; assay type: cell-based; summary of the method: as §1
[1] = Selectivity index, ratio of IC50 for antiproliferative activity in HEK293T cells to IC50 for antiproliferative activity in human MCF7 cells; assay type: toxicity, cell-based; conditions: HEK293T cells versus MCF7 cells, read-out: Ratio IC50
Summary of the method: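 Ratio of HEK 293T IC50 to MCF-7 IC50 from 72 h MTT assays.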

HCT-116 [2] = assay: Antiproliferative activity in p53 (+/+) human HCT116 cells incubated for 72 hrs by MTS assay; assay type: functional, cell-based; conditions: HCT-116, 72 h
Summary of the method: (§2)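 HCT116 p53(+/+) or p53(−/−) seeded at 1 × 10⁵ cells/mL, adhered 24 h, then treated 72 h with compounds diluted from DMSO stocks. Viability by MTS (CellTiter96 AQueous) with absorbance at 490 nm. Duplicate wells, three independent experiments; IC50 by non-linear regression.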

HCT-116 [3] = assay: Antiproliferative activity in p53 (-/-) human HCT116 cells incubated for 72 hrs by MTS assay; assay type: functional, cell-based; conditions: HCT-116, 72 h; summary of the method: as §2
[4] = Selectivity index, ratio of IC50 for antiproliferative activity in HEK293T cells to IC50 for antiproliferative activity in human p53 (+/+) human HCT116 cells; assay type: toxicity, cell-based; conditions: HEK293T cells versus p53 (+/+) HCT116 cells, read-out: Ratio IC50
[5] = Selectivity index, ratio of IC50 for antiproliferative activity in HEK293T cells to IC50 for antiproliferative activity in human p53 (-/-) human HCT116 cells; assay type: toxicity, cell-based; conditions: HEK293T cells versus p53 (-/-) HCT116 cells, read-out: Ratio IC50
[6] = Potency index, ratio of IC50 for antiproliferative activity in human MCF7 cells to IC50 for antiproliferative activity in human MDA-MB-231 cells; assay type: functional
[7] = Potency index, ratio of IC50 for antiproliferative activity in human p53 (+/+) human HCT116 cells to IC50 for antiproliferative activity in human MDA-MB-231 cells; assay type: functional
[8] = Potency index, ratio of IC50 for antiproliferative activity in human p53 (-/-) human HCT116 cells to IC50 for antiproliferative activity in human MDA-MB-231 cells; assay type: functional
[9] = Selectivity index, ratio of IC50 for antiproliferative activity in HEK293T cells to IC50 for antiproliferative activity in human MDA-MB-231 cells; assay type: toxicity, cell-based; conditions: HEK293T cells versus MDA-MB-231 cells, read-out: Ratio IC50
Summary of the method: (§3)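 Ratio of HEK 293T IC50 to MDA-MB-231 IC50 from 72 h MTT assays.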

[10] = Potency index, ratio of IC50 for antiproliferative activity in human MDA-MB-231 cells to IC50 for antiproliferative activity in human MCF7 cells; assay type: functional
Summary of the method: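 Ratio of MDA-MB-231 IC50 to MCF-7 IC50 from 72 h MTT assays.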

[11] = Potency index, ratio of IC50 for antiproliferative activity in human p53 (-/-) human HCT116 cells to IC50 for antiproliferative activity in human p53 (+/+) human HCT116; assay type: functional
HCT-116 [12] = assay: Induction of apoptosis in p53 (+/+) human HCT116 cells assessed as increase in early apoptotic cells level at antiproliferative IC50 level incubated for 72 hrs by Annexin-V and 7-AAD staining based flow cytometry; assay type: functional
Summary of the method: (§4)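 Cells detached with Accutase and stained with Annexin V/7-AAD (Guava Nexin), 20 min at room temperature in the dark. Flow cytometry, ≥5000 events per sample; three independent experiments.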

HCT-116 [13] = assay: Induction of apoptosis in p53 (+/+) human HCT116 cells at 2 times antiproliferative IC50 level incubated for 72 hrs by Annexin-V and 7-AAD staining based flow cytometry; assay type: functional, cell-based; summary of the method: as §4
HCT-116 [14] = assay: Induction of cell cycle arrest in p53 (+/+) human HCT116 cells assessed as accumulation at G0/G1 phase at antiproliferative IC50 level incubated for 24 hrs by propidium iodide staining based flow cytometry (reference value: 31.87%); assay type: functional
HCT-116 [15] = assay: Induction of cell cycle arrest in p53 (+/+) human HCT116 cells assessed as accumulation at S phase at antiproliferative IC50 level incubated for 24 hrs by propidium iodide staining based flow cytometry (reference value: 38.3%); assay type: functional
HCT-116 [16] = assay: Induction of cell cycle arrest in p53 (+/+) human HCT116 cells assessed as accumulation at G0/G1 phase at antiproliferative IC50 level incubated for 48 hrs by propidium iodide staining based flow cytometry (reference value: 50.48%); assay type: functional
HCT-116 [17] = assay: Induction of cell cycle arrest in p53 (+/+) human HCT116 cells assessed as accumulation at S phase at antiproliferative IC50 level incubated for 48 hrs by propidium iodide staining based flow cytometry (reference value: 22.67%); assay type: functional
CCD-18Co [18] = assay: Cytotoxicity in human CCD-18Co cells assessed as reduction in cell viability at antiproliferative IC50 (for p53 (+/+) human HCT116 cells) incubated for 72 hrs by MTS assay; assay type: cell-based
Summary of the method: (§5)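 CCD-18Co colon fibroblasts grown in DMEM with 10% FBS, penicillin/streptomycin, Glutamax, NEAA. […] Viability by MTS, absorbance at 490 nm. Triplicate wells, at least 2 independent experiments; mean ± SEM.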

CCD-18Co [19] = assay: Cytotoxicity in human CCD-18Co cells assessed as reduction in cell viability at antiproliferative IC80 (for p53 (+/+) human HCT116 cells) incubated for 72 hrs by MTS assay; assay type: cell-based; summary of the method: as §5
[20] = target: Tumour suppressor p53/oncoprotein Mdm2 (Homo sapiens) (UniProt P04637+Q00987); assay: Inhibition of p53/MDM2 interaction (unknown origin) transfected in p53 (-/-) human HCT116 cells at 10 uM incubated for 4 hrs by Venus-based bimolecular fluorescence complementation assay
Chain of Tumour suppressor p53/oncoprotein Mdm2 (Homo sapiens) (P04637 whole entry, looked up): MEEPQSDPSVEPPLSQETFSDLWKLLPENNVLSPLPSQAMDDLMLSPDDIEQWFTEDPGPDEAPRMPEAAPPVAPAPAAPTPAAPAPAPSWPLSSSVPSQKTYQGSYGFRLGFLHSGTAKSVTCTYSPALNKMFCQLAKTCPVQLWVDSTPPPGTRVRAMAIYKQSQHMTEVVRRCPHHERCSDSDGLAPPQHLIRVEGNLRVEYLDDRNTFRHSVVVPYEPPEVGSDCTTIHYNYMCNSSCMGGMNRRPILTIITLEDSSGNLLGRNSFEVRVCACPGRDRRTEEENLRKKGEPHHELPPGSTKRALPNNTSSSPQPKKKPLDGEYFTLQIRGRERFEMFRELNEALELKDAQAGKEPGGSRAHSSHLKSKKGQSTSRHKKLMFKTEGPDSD
Chain of Tumour suppressor p53/oncoprotein Mdm2 (Homo sapiens) (Q00987 whole entry, looked up): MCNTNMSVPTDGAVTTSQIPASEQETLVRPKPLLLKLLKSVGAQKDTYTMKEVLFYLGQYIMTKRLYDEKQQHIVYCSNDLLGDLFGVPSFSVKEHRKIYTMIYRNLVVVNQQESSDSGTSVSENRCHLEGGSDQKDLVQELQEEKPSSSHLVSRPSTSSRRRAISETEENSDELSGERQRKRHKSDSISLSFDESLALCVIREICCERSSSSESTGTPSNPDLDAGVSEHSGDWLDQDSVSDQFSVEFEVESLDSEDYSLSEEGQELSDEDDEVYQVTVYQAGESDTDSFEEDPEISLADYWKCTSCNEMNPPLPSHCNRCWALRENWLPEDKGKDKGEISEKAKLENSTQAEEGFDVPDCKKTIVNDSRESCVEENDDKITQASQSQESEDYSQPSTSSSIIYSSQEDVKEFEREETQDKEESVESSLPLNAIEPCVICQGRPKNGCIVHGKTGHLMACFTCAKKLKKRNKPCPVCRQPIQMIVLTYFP
Summary of the method: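 HCT116 p53(−/−) co-transfected with V1-p53/MDM2-V2 BiFC plasmids using Lipofectamine 2000. Medium replaced 4–6 h after transfection, then compound (final 5 and 10 µM), nutlin-3a, or matched DMSO added; transfection period 24 h. Venus fluorescence read by flow cytometry and normalized to DMSO (100%). Three experiments.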

HCT-116 [21] = assay: Reduction in MDM2 protein expression in p53 (+/+) human HCT116 cells at antiproliferative IC50 level incubated for 72 hrs by Western blot; assay type: functional, cell-based
Summary of the method: (§6)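 Lysed in NP-40 buffer, protein measured by Bradford, separated by 8%/14% SDS-PAGE, blotted to nitrocellulose. Probed overnight at 4 °C with anti-p53 (Pab-240) and anti-MDM2 (SMP-14), then HRP secondary with chemiluminescence. Ponceau S loading control, densitometry; two experiments.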

HCT-116 [22] = assay: Increase in p53 protein expression in p53 (+/+) human HCT116 cells at antiproliferative IC50 level incubated for 72 hrs by Western blot; assay type: functional, cell-based; summary of the method: as §6
[23] = […], ratio of IC50 for antiproliferative activity in HEK293T cells to IC50 for antiproliferative activity in human MDA-MB-231 cells; assay type: toxicity, cell-based; conditions: HEK293T cells versus MDA-MB-231 cells, read-out: Ratio IC50; summary of the method: as §3
HCT-116 [24] = assay: Induction of cell cycle arrest in p53 (+/+) human HCT116 cells assessed as accumulation at G2/M phase at antiproliferative IC50 level incubated for 24 hrs by propidium iodide staining based flow cytometry (reference value: 25.85%); assay type: functional
HCT-116 [25] = assay: Induction of cell cycle arrest in p53 (+/+) human HCT116 cells assessed as accumulation at G2/M phase at antiproliferative IC50 level incubated for 48 hrs by propidium iodide staining based flow cytometry (reference value: 26.85%); assay type: functional

| Structure (SMILES) | IC50 (MCF7) | IC50 (MDA-MB-231) | IC50 (HEK-293T) | selectivity ratio [1] | IC50 (HCT-116 [2]) | IC50 (HCT-116 [3]) | selectivity ratio [4] | selectivity ratio [5] | Ratio IC50 [6] | Ratio IC50 [7] | Ratio IC50 [8] | selectivity ratio [9] | selectivity ratio [23] | also measured |
| --- | --- | --- | --- | --- | --- | --- | --- | --- | --- | --- | --- | --- | --- | --- |
| O=C1Nc2ccc(Br)cc2C12N(c1ccccc1)N=C(c1ccccc1)N2c1ccc(F)c(Cl)c1 (stereo not drawn) | 11 µM | 4.6 µM | 16.6 µM | < 2 | 13.5 µM | 15.9 µM | < 2 | < 2 | >=2.4 | >=2.4 | >=2.4 | ≥ 2.4 | – | – |
| O=C1Nc2ccc(Br)cc2[C@]12[C@@H](c1ccccc1)C(c1ccccc1)=NN2c1ccccc1 | 7.3 µM | > 100 µM | > 100 µM | > 13.7 | – | – | – | – | – | – | – | – | – | Ratio IC50 [10]: > 13.7 |
| O=C1Nc2ccc(Br)cc2C12N(c1ccccc1)N=C(c1ccccc1)N2c1cccc(Cl)c1 (stereo not drawn) | 21.4 µM | 3.5 µM | 21.6 µM | < 2 | 15.7 µM | 17.8 µM | < 2 | < 2 | >=2.4 | >=2.4 | >=2.4 | ≥ 2.4 | – | – |
| O=C1Nc2ccc(Br)cc2C12N(c1ccccc1Cl)N=C(c1cccc(Cl)c1)N2c1cccc(Cl)c1 (stereo not drawn) | 9.5 µM | 7.6 µM | 21.4 µM | 2.3 | 13.9 µM | 17.7 µM | 1.5 | < 2 | – | – | – | – | – | Ratio IC50 [11]: 1.3; fold change (FC) (HCT-116 [12]): 2.8; Activity (HCT-116 [13]): Dose-dependent effect; Activity (HCT-116 [14]): 34.54%; Activity (HCT-116 [15]): 42.61%; Activity (HCT-116 [16]): 65.49%; Activity (HCT-116 [17]): 33.41%; Activity (CCD-18Co [18]): Non-Toxic; Activity (CCD-18Co [19]): 40%; inhibition [20]: Active; Activity (HCT-116 [21]): Active; Activity (HCT-116 [22]): Active |
| O=C1Nc2ccc(Cl)cc2C12N(c1ccccc1)N=C(c1ccccc1)N2c1cccc(Cl)c1 (stereo not drawn) | 9.8 µM | 8.9 µM | > 100 µM | 2.5 to 10.2 | 16.3 µM | 17.9 µM | 2.5 to 5.6 | 2.5 to 5.6 | – | – | – | – | ≥ 2.5 | fold change (FC) (HCT-116 [12]): 3.1; Activity (HCT-116 [13]): Dose-dependent effect; Activity (HCT-116 [14]): 50.11%; Activity (HCT-116 [15]): 36.42%; Activity (HCT-116 [24]): 13.87%; Activity (HCT-116 [16]): 58%; Activity (HCT-116 [17]): 31.34%; Activity (HCT-116 [25]): 13.65%; Activity (CCD-18Co [18]): Non-Toxic; Activity (CCD-18Co [19]): 40% |
| O=C1Nc2ccccc2C12N(c1ccccc1)N=C(c1ccccc1)N2c1ccc(Cl)cc1 (stereo not drawn) | 24.1 µM | 10.7 µM | > 100 µM | 2.5 to 4.1 | 15 µM | 18.5 µM | 2.5 to 4.1 | 2.5 to 4.1 | – | – | – | – | ≥ 2.5 | – |
| O=C1Nc2c(Cl)cccc2C12N(c1ccccc1)N=C(c1ccccc1)N2c1ccccc1 (stereo not drawn) | 10.8 µM | 8.9 µM | > 100 µM | 2.5 to 9.3 | 23.7 µM | 20.1 µM | 2.5 to 4.2 | 2.5 to 4.2 | – | – | – | – | ≥ 2.5 | – |
| O=C1Nc2ccc(Br)cc2C12N(c1ccccc1)N=C(c1ccccc1)N2c1ccc(Cl)cc1 (stereo not drawn) | 16.8 µM | 5.2 µM | 21.6 µM | < 2 | 16.3 µM | 18.2 µM | < 2 | < 2 | >=2.4 | >=2.4 | >=2.4 | ≥ 2.4 | – | – |
